These compounds were tested against Coagulation factor X (Homo sapiens) (UniProt P00742) (assay: Binding affinity for coagulation factor X as apparent association constant (Kass) derived from protease inhibition kinetics.).
Procedure, shortened: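 Human fXa, 3.2 nM final, in tris/NaCl buffer pH 7.4 with HSA; inhibitor added in MeOH, then chromogenic substrate (0.3 mM stock in water) to start hydrolysis; rates read at 405 nm. Four to eight inhibitor concentrations, n = 3 each.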

Coagulation factor X (Homo sapiens), sequence (P00742 41-179 limits assumed): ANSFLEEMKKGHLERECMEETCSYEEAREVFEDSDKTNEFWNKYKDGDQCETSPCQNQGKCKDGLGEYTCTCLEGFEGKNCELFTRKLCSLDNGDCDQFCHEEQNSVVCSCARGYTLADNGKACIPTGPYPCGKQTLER
Coagulation factor X (Homo sapiens), sequence (P00742 235-488 limits assumed): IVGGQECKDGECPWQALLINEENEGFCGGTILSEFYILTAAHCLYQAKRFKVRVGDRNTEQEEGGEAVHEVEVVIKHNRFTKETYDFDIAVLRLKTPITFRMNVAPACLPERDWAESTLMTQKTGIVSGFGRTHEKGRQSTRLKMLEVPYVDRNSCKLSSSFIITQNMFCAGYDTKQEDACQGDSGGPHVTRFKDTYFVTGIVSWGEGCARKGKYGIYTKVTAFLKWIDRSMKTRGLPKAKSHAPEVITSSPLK

Row | SMILES | K ass
1 | COc1ccc(NC(=O)c2ccc(NS(C)(=O)=O)cc2NC(=O)c2ccc(C(C)(C)C)cc2)cc1 | 3.9e+06 l M-1
2 | COc1ccc(NC(=O)c2cc(NS(C)(=O)=O)ccc2NC(=O)c2ccc(N(C)C)cc2)cc1 | 5.79e+07 l M-1
3 | COc1ccc(C(=O)Nc2ccccc2NC(=O)c2ccc(N(C)C)cc2)cc1 | 1.87e+07 l M-1
4 | COc1ccc(NC(=O)c2cc(NS(=O)(=O)c3ccccc3)ccc2NC(=O)c2ccc(C(C)(C)C)cc2)cc1 | 4.9e+06 l M-1
5 | COc1ccc(NC(=O)c2cc(NC(=O)CCC(=O)O)ccc2NC(=O)c2ccc(C(C)(C)C)cc2)cc1 | 150000 l M-1
6 | CC(C)(C)c1ccc(C(=O)Nc2ccccc2C(=O)Nc2ccc(C(F)(F)F)cc2)cc1 | 1000 l M-1
7 | CCc1ccc(NC(=O)c2ccccc2NC(=O)c2ccc(C(C)(C)C)cc2)cc1 | 1000 l M-1
8 | COc1ccc(NC(=O)c2ccc(NC(=O)CCC(=O)O)cc2NC(=O)c2ccc(N(C)C)cc2)cc1 | 9.6e+06 l M-1
9 | COc1ccc(NC(=O)c2ccc(N)cc2NC(=O)c2ccc(C(C)(C)C)cc2)cc1 | 6.3e+06 l M-1
10 | COc1ccc(NC(=O)c2ccc(NC(C)=O)cc2NC(=O)c2ccc(C(C)(C)C)cc2)cc1 | 2.2e+06 l M-1
11 | COc1ccc(OCc2ccccc2NC(=O)c2ccc(OC)cc2)cc1 | 30000 l M-1
12 | COc1ccc(NC(=O)c2cc(NC(C)=O)ccc2NC(=O)c2ccc(C(C)(C)C)cc2)cc1 | 40000 l M-1
13 | COc1ccc(NC(=O)c2cc(NC(=O)CCC(=O)O)ccc2NC(=O)c2ccc(N(C)C)cc2)cc1 | 400000 l M-1
14 | COc1ccc(NC(=O)c2cc([N+](=O)[O-])ccc2NC(=O)c2ccc(C(C)(C)C)cc2)cc1 | 2.1e+06 l M-1
15 | COc1ccc(/C=C/c2ccccc2NC(=O)c2ccc(OC)cc2)cc1 | 30000 l M-1
16 | COc1ccc(CCc2ccccc2NC(=O)c2ccc(OC)cc2)cc1 | < 1000 l M-1
17 | COc1ccc(NC(=O)c2ccc(NS(=O)(=O)c3ccccc3)cc2NC(=O)c2ccc(C(C)(C)C)cc2)cc1 | 620000 l M-1
18 | COc1ccc(C(=O)Nc2ccccc2NC(=O)c2ccc(OC)cc2)cc1 | 1.3e+06 l M-1
19 | COc1ccc(NC(=O)c2cc(NS(C)(=O)=O)ccc2NC(=O)c2ccc(C(C)(C)C)cc2)cc1 | 1.35e+07 l M-1
20 | COc1ccc(NC(=O)c2ccc(NC(=O)CCC(=O)O)cc2NC(=O)c2ccc(C(C)(C)C)cc2)cc1 | 9.6e+06 l M-1
21 | COc1ccc(NC(=O)c2ccc([N+](=O)[O-])cc2NC(=O)c2ccc(C(C)(C)C)cc2)cc1 | 80000 l M-1
22 | COc1ccc(NC(=O)c2ccc(NS(C)(=O)=O)cc2NC(=O)c2ccc(N(C)C)cc2)cc1 | 8e+06 l M-1
23 | CC(C)(C)c1ccc(C(=O)Nc2ccccc2C(=O)Nc2ccccc2)cc1 | 460000 l M-1

Other lines, results leading:

Row | K ass | SMILES
24 | 30000 l M-1 | COc1ccc(NC(=O)c2ccccc2NC(=O)c2cccc(Cl)c2)cc1
25 | 3.4e+06 l M-1 | Cc1ccc(NC(=O)c2ccccc2NC(=O)c2ccc(C(C)(C)C)cc2)cc1
26 | 7e+06 l M-1 | COc1ccc(NC(=O)c2cc(N)ccc2NC(=O)c2ccc(N(C)C)cc2)cc1
27 | 7e+06 l M-1 | COc1ccc(NC(=O)c2ccccc2NC(=O)c2ccc(C(C)C)cc2)cc1
28 | 480000 l M-1 | COc1ccc(NC(=O)c2ccccc2NC(=O)c2ccc(C(C)(C)O)cc2)cc1
29 | 1.8e+06 l M-1 | COc1ccc(NC(=O)c2ccccc2NC(=O)c2ccc(C)cc2)cc1
30 | 2.27e+07 l M-1 | COc1ccc(NC(=O)c2ccc(N)cc2NC(=O)c2ccc(N(C)C)cc2)cc1
31 | 1e+06 l M-1 | CCOc1ccc(C(=O)Nc2ccccc2C(=O)Nc2ccc(OC)cc2)cc1
32 | 30000 l M-1 | COc1ccc(C(=O)Nc2ccccc2C(=O)Nc2ccc(C(C)(C)C)cc2)cc1
33 | 1.12e+06 l M-1 | COc1ccc(NC(=O)c2ccccc2NC(=O)c2ccc(C(N)=O)cc2)cc1
34 | 90000 l M-1 | COc1ccc(NC(=O)c2ccccc2NC(=O)c2cccc(N(C)C)c2)cc1
35 | 1.2e+06 l M-1 | COc1ccc(NC(=O)c2ccccc2NC(=O)c2ccc(OC)cc2)cc1
36 | 4.7e+06 l M-1 | COc1ccc(NC(=O)c2ccccc2NC(=O)c2ccc(C(C)(C)C)cc2)cc1
37 | 2.01e+07 l M-1 | COc1ccc(NC(=O)c2ccccc2NC(=O)c2ccc(N(C)C)cc2)cc1
38 | 270000 l M-1 | COc1ccc(NC(=O)c2ccccc2NC(=O)c2ccc(Cl)cc2)cc1
39 | 110000 l M-1 | CC(C)(C)c1ccc(C(=O)Nc2ccccc2C(=O)Nc2ccc(F)cc2)cc1
40 | 90000 l M-1 | COc1ccc(NC(=O)c2ccccc2NC(=O)c2ccc(C(F)(F)F)cc2)cc1
41 | 220000 l M-1 | CC(C)(C)c1ccc(C(=O)Nc2ccccc2C(=O)Nc2ccc(Br)cc2)cc1
42 | 490000 l M-1 | CC(C)(C)c1ccc(C(=O)Nc2ccccc2C(=O)Nc2ccc(Cl)cc2)cc1
43 | 2.5e+06 l M-1 | COc1ccc(NC(=O)c2cc(N)ccc2NC(=O)c2ccc(C(C)(C)C)cc2)cc1
44 | 10000 l M-1 | COc1ccc(NC(=O)c2ccccc2NC(=O)c2ccc(Cl)c(Cl)c2)cc1
45 | 70000 l M-1 | COc1ccc(NC(=O)c2ccccc2C(=O)Nc2ccc(OC)cc2)cc1
46 | 450000 l M-1 | COc1ccc(NC(=O)c2ccccc2NC(=O)c2ccc(C(C)=O)cc2)cc1
47 | 400000 l M-1 | COc1ccc(NC(=O)c2ccccc2NC(=O)c2ccc(C(C)O)cc2)cc1 (centres undefined)
48 | < 1000 l M-1 | CC(C)(C)c1ccc(C(=O)Nc2ccccc2C(=O)Nc2ccc(OC(F)(F)F)cc2)cc1
49 | 30000 l M-1 | COc1ccc(NC(=O)c2ccccc2NC(=O)c2cccc(C)c2)cc1
